Our source for the inhibition, Activity and K values is ChEMBL document CHEMBL4145607, “Tamarixetin Exhibits Anti-inflammatory Activity and Prevents Bacterial Sepsis by Increasing IL-10 Production” (J Nat Prod, 2018).

The subject of test [1] is BMDC. Description: Inhibition of Escherichia coli K1 infection-induced immune response in C57BL/6 mouse BMDC assessed as reduction in IL-6 secretion at 25 uM pretreated for 30 mins followed by Escherichia coli K1 infection for 6 hrs by ELISA. The class given is functional, cell-based. The method, boiled down: (§1)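 BMDCs from C57BL/6 mice were given 25 μM compound and E. coli K1, […]. Timing was: compound 30 min before a 6 h infection; cotreatment for 6 h; or compound for 30–120 min with 6 h infection. Supernatant cytokines (TNF-α, IL-6, IL-10, IL-12p70) were measured by ELISA. At least three experiments in triplicate.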
Background: ELISA stands for enzyme-linked immunosorbent assay.

In test [2] the test system is Mus musculus. Put plainly: Antiseptic activity in Balb/c mouse model of Escherichia coli K1 infection-induced sepsis assessed as reduction in serum blood urea nitrogen level at 1 mg/kg, ip pretreated for 1 hr followed by Escherichia coli K1 infection measured after 2 hrs by ELISA. It is filed as functional, organism-based.
Test [3] deals with Mus musculus. Description: Antiseptic activity in Balb/c mouse model of Escherichia coli K1 infection-induced sepsis assessed as reduction in bacterial count in kidneys at 1 mg/kg, ip pretreated for 1 hr followed by Escherichia coli K1 infection measured after 12 hrs. The class given is functional, organism-based. The method, boiled down:
(§2)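 Pretreatment was 1 mg·kg−1 i.p. 1 h before i.p. E. coli K1 (1 × 10^6 CFU per mouse) in BALB/c mice. At 12 h, lungs, liver and kidneys were homogenized in PBS and diluted 1:1000. 10 μL was plated on LB agar, incubated 24 h at 37 °C, and colonies counted.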

The test system of test [4] is Mus musculus. Put plainly: Antiseptic activity in Balb/c mouse model of Escherichia coli K1 infection-induced sepsis assessed as reduction in bacterial count in lungs at 1 mg/kg, ip pretreated for 1 hr followed by Escherichia coli K1 infection measured after 12 hrs. The class given is functional, organism-based. The method, boiled down:
as §2

In test [5] the test system is BMDC. Description: Inhibition of LPS-induced immune response in C57BL/6 mouse BMDC assessed as reduction in IL-6 secretion at 25 uM treated 6 hrs post LPS-challenge measured after 30 mins by ELISA. The class given is functional, cell-based. The method, boiled down: (§3)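 Bone marrow DCs from 6-week-old female C57BL/6 mice, RBC-lysed, cultured in RPMI-1640/10% FBS with 10 ng/mL rmGM-CSF, 37 °C, 5% CO2. Cells given LPS 50 ng/mL for 6 h, then 25 μM compound added for 30, 60, 90 or 120 min. Supernatant TNF-α, IL-6, IL-10, IL-12p70 measured by sandwich ELISA. Mean ± SEM, compared with LPS-only DCs.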

For test [6], the target named is Mitogen-activated protein kinase 8 (Homo sapiens) (UniProt P45983). Description: Binding affinity to human C-terminal His6-tagged JNK1alpha1 (1 to 364 residues) expressed in Escherichia coli by tryptophan fluorescence quenching assay. The method, boiled down: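 C-terminally His6-tagged human JNK1 (10 μM) was titrated with compound (0–100 μM; final protein:inhibitor 1:10) in 50 mM sodium phosphate, 100 mM NaCl, pH 8.0, at 25 °C. Tryptophan emission was recorded at 290–600 nm with excitation at 290 nm.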

Test [7] concerns Mus musculus. Put plainly: Antiseptic activity in Balb/c mouse model of Escherichia coli K1 infection-induced sepsis assessed as increase in survival rate at 1 mg/kg, ip pretreated for 1 hr followed by Escherichia coli K1 infection measured over 72 hrs relative to control. It is filed as functional. The method, boiled down: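 BALB/c mice dosed i.p. 1 h before i.p. E. coli K1 strain RS218 (O18:K1:H7) challenge, 1 × 10^7 CFU per mouse, diluted in LB broth; n = 10; survival monitored over 72 h.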

For test [8], the system named is Mus musculus. Put plainly: Antiseptic activity in Balb/c mouse model of Escherichia coli K1 infection-induced sepsis assessed as reduction in serum ALT level at 1 mg/kg, ip pretreated for 1 hr followed by Escherichia coli K1 infection measured after 2 hrs by ELISA. The class given is functional, organism-based.
The subject of test [9] is BMDC. Description: Inhibition of Escherichia coli DH5alpha infection-induced immune response in C57BL/6 mouse BMDC assessed as reduction in IL-6 secretion at 25 uM pretreated for 30 mins followed by Escherichia coli DH5alpha infection for 6 hrs by ELISA. It is filed as functional, cell-based. The method, boiled down:
(§4)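 C57BL/6 BMDCs received 25 μM compound and E. coli DH5α, 3 × 10^6 CFU·mL−1. Schedules were: compound 30 min before a 6 h infection; co-addition for 6 h; or compound for 30, 60, 90 or 120 min plus 6 h infection. Supernatant TNF-α, IL-6, IL-10 and IL-12p70 were measured by ELISA. At least three experiments in triplicate.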

Test [10] concerns Mus musculus. Description: Antiinflammatory activity in Balb/c mouse model of LPS-induced endotoxemia assessed as reduction in IL6 level in lungs at 1 mg/kg, ip pretreated for 1 hr followed by LPS-challenge measured after 12 hrs by ELISA. The class given is functional, organism-based. The method, boiled down:
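BALB/c mice got 1 mg·kg−1 i.p. 1 h before i.p. LPS 10 mg·kg−1. After 12 h, TNF-α and IL-6 in lung lysates were measured by sandwich ELISA. Means ± SEM.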

For test [11], the system named is Mus musculus. Description: Antiseptic activity in Balb/c mouse model of Escherichia coli K1 infection-induced sepsis assessed as reduction in serum IL6 level at 1 mg/kg, ip pretreated for 1 hr followed by Escherichia coli K1 infection measured after 2 hrs by ELISA. The class given is functional, organism-based. The method, boiled down: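 BALB/c mice received 1 mg·kg−1 i.p. 1 h before i.p. E. coli K1 RS218, 1 × 10^6 CFU per mouse. Serum was collected at 2 h, and TNF-α, IL-6 and IL-10 were quantified by sandwich ELISA. Means ± SEM.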

For test [12], the system named is BMDC. Description: Inhibition of Escherichia coli K1 infection-induced immune response in C57BL/6 mouse BMDC assessed as increase in IL10 secretion at 25 uM pretreated for 30 mins followed by Escherichia coli K1 infection for 6 hrs by ELISA. The class given is functional, cell-based. The method, boiled down:
as §1

Test [13] relates to Mus musculus. Put plainly: Antiinflammatory activity in Balb/c mouse model of LPS-induced endotoxemia assessed as reduction in serum IL6 level at 1 mg/kg, ip pretreated for 1 hr followed by LPS-challenge measured after 2 hrs by ELISA. The class given is functional, organism-based. The method, boiled down: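 BALB/c mice were dosed with 1 mg·kg−1 i.p. 1 h before LPS 10 mg·kg−1 i.p. Serum was taken 2 h later, and TNF-α, IL-6 and IL-10 were measured by sandwich ELISA. Means ± SEM.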

Test [14] deals with BMDC. Put plainly: Inhibition of Escherichia coli K1 infection-induced immune response in C57BL/6 mouse BMDC assessed as increase in IL10 secretion at 25 uM pretreated for 60 to 120 mins followed by Escherichia coli K1 infection for 6 hrs by ELISA. The class given is functional, cell-based. The method, boiled down: as §1
Test [15] has as its system BMDC. Put plainly: Inhibition of LPS-induced immune response in C57BL/6 mouse BMDC assessed as increase in IL10 secretion at 25 uM treated 6 hrs post LPS-challenge measured after 30 mins by ELISA. The class given is functional, cell-based. The method, boiled down:
as §3

Test [16] deals with Mus musculus. Put plainly: Antiinflammatory activity in Balb/c mouse model of LPS-induced endotoxemia assessed as increase in IL10 producing Tr1 population in splenocyte at 1 mg/kg, ip pretreated for 1 hr followed by LPS-challenge measured after 12 hrs by flow cytometric analysis. The class given is functional, organism-based.
The subject of test [17] is BMDC. Put plainly: Inhibition of Escherichia coli DH5alpha infection-induced immune response in C57BL/6 mouse BMDC assessed as reduction in IL-6 secretion at 25 uM pretreated for 60 to 120 mins followed by Escherichia coli DH5alpha infection for 6 hrs by ELISA. The class given is functional, cell-based. The method, boiled down:
as §4

The source made the active and inactive calls. The calls are words filed in the database; no cut-off is given here.

Chain of Mitogen-activated protein kinase 8 (Homo sapiens) (P45983 whole entry, the tested form may be a part): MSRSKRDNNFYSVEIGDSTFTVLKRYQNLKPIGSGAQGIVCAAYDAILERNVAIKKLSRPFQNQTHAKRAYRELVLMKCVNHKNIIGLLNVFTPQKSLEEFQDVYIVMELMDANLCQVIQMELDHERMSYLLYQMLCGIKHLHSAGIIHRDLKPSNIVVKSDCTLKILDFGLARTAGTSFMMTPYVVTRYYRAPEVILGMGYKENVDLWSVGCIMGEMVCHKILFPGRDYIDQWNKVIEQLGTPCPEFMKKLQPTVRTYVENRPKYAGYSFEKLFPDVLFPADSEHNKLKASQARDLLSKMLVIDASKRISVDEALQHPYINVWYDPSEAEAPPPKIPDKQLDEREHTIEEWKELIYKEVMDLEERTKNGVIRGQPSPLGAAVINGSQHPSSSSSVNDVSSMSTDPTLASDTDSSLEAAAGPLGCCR

`COc1ccc(-c2oc3cc(O)cc(O)c3c(=O)c2O)cc1O` [TAMARIXETIN]: the inhibition entry in the test on BMDC [1], with BMDC [5], in the test on BMDC [9], in the test on BMDC [12] and with BMDC [15] was “Active” each time. Also, the outcome with Mus musculus [2], in the test with Mus musculus [3], in the test with Mus musculus [4], in the test on Mus musculus [8], in the test on Mus musculus [10] and in the test with Mus musculus [11] was Active. Moreover, the result in the test with Mus musculus [13] and in the test on Mus musculus [16] was Active. The compound also returned a K in test [6] of 4.9 ×10⁵ /M. Further, the Activity in the test with Mus musculus [7] is recorded as 80%. Besides, the inhibition result in the test on BMDC [14] and in the test on BMDC [17] was “inactive” in each case.
